MLLE-PAM2 inh: inhibitors of PABP1 MLLE–PAM2 peptide binding, primary screen, biochemical, fluorescence polarization, FITC-PAM2, GST-MLLE; Polyadenylate-binding protein 1 (Homo sapiens), P11940; inhibition, % at 20 µM; actives 0.36% (n = 360,000); AID 588489, 2011; in the data active = inhibition above about 35%, passing the limit was not always enough
Target sequence (P11940 whole entry, looked up): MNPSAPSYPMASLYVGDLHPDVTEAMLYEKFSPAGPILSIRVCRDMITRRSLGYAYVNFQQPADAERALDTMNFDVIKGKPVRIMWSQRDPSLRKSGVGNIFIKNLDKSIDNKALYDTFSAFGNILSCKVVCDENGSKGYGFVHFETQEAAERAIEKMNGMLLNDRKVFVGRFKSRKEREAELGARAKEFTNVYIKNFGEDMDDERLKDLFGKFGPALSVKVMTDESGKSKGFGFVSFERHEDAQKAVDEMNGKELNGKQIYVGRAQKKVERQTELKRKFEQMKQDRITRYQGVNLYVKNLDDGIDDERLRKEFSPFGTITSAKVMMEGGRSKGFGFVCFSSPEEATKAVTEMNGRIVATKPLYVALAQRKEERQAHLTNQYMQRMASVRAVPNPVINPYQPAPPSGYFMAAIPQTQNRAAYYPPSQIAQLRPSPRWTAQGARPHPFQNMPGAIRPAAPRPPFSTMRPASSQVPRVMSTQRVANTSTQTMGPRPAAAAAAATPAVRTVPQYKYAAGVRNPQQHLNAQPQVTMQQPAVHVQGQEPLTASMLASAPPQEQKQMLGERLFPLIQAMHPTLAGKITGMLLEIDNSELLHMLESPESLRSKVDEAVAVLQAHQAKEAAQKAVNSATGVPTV
SKN-1 block: suppressors of acrylamide-induced Pgst-4::GFP reporter in worms, primary screen, SKN-1 inhibitor project, whole organism, uHTS, GFP/RFP fluorescence ratio, strain VP596 | inhibition, % at 21.8 µM | AID 624304, 2012 | C. elegans VP596 Pgst-4::GFP/RFP ratio, 24 h | actives 0.49% (n = 360,000);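 active = interference check ratio from 0.5 to 1.5 plus GFP to RFP signal ratio inhibition reaching or exceeding a fixed threshold, cut at about 30% in these data, passing the limit was not always enough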
MT1-MMP act inh: blockers of MT1-MMP proenzyme processing, primary screen, HT1080 RFP-PRO-GFP cells, GFP/RFP fluorescence; Matrix metalloproteinase-14 (Homo sapiens), P50281; GFP/RFP ratio fluorescence, overnight; percent of plate control window, DMSO zero; actives 0.061% (n = 360,000); AID 651647, 2012; GFP/RFP ratio change, % at 20 µM;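 active = GFP/RFP ratio change of at least 30% with cell ATP level not reduced by more than half and red fluorescence within 50% of control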
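Assay system: HT1080 RFP-PRO-GFP cells | Dosing: 20 µM single dose, 1% DMSO | Incubation: Cells overnight before dosing, compound overnight, 37 °C, 5% CO2 | Evaluation: GFP/RFP fluorescence ratio | Control set: DMSO-only wells and HT1080 RFP-L50D-GFP cell wells as references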
PABP FP inh: PABP poly(A) RNA binding inhibitors, primary screen, biochemical, fluorescence polarization, uHTS; Polyadenylate-binding protein 1 (Homo sapiens), P11940; calls only at 35 µM; actives 1% (n = 290,000);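 note: calls also rest on retests at 20 µM and on dose response follow-up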
eIF4H inh: human eIF4H binding inhibitors, primary screen, translation initiation inhibitor project, biochemical, uHTS, fluorescence polarization | Eukaryotic translation initiation factor 4H (Homo sapiens), Q15056 | eIF4H fluorescence polarization binding assay | inhibition, % at 35 µM | actives 0.94% (n = 290,000) | AID 2012, 2009;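 note: calls also rest on retests at 20 µM and on dose response follow-up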
MT1-MMP act val: MT1-MMP activation inhibitors, hit retest, confirmation, single concentration, fluorescence, HT1080 RFP-PRO-GFP cells; GFP and RFP fluorescence ratio, overnight; inhibition, % at 20 µM; shares compounds with MT1-MMP act inh; AID 652235, 2013; actives 10% (n = 200);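 active = inhibition of at least 50% in the primary cell screen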
Numbers stand for hits; - = inactive; ? = inconclusive; . = no result shown; + = active, no number. Hits are enriched below; roughly 1.8% of the tested compounds scored in any of these assays. Unless noted, the rule behind the calls is not given here.

SMILES	MLLE-PAM2 inh	SKN-1 block	MT1-MMP act inh	PABP FP inh	eIF4H inh	MT1-MMP act val
COc1ccccc1NC(=S)NCc1ccc2c(c1)cc(C)n2C	-	-	41	-	-	-
COc1ccc(C)cc1N=Nc1ccc(O)c2ncccc12	-	-	31	-	-	-
CN1CCc2c(sc(/N=C/c3cccs3)c2C(N)=O)C1	-	-	-	?	?	.
N#CC(C#N)=NNc1ccc([N+](=O)[O-])cc1	-	90	33	-	-	-
CN1/C(=C\C(=O)CN2C(=O)NC3(CCCCCC3)C2=O)C(C)(C)c2ccccc21	-	-	34	-	-	-
CN(C)C1=NCCN1CCc1cccc(F)c1	-	-	-	-	-	.
CCOC(=O)C1=C(C)N=c2s/c(=C\c3ccc(OC(C)=O)c(OCC)c3)c(=O)n2C1/C=C/c1ccccc1 (stereo unspecified)	-	-	42	-	-	-
CC1CCCCN1CC(O)COCc1ccccc1 (stereo unspecified)	-	-	-	-	-	.
N#C/C(=C\c1ccc(OCc2ccc(Br)cc2)cc1)C(=O)Nc1cccc(C(=O)O)c1	-	-	-	-	-	.
O=C(N/N=C/C=C/c1ccco1)c1ccncc1	-	-	-	-	-	.
COc1cc(-c2cc(=O)c3c(O)c(OC)c(OC)cc3o2)cc(OC)c1O	-	-	31	-	-	-
CCN1C(=O)/C(=C2\C=Cc3ccccc3N2CC)SC1=S	-	-	99	-	-	-
CCCCCCCCN1C(=O)[C@H](CC(=O)NCc2cccc3ccccc23)C[C@@]2(C(=O)OCC)CCC=C12	.	-	-	.	.	.
C[C@H](CO)N1C[C@H](C)[C@@H](CN(C)S(=O)(=O)c2ccc(F)cc2)Oc2ccc(NC(=O)CCN3CCOCC3)cc2C1=O	-	-	32	.	.	-
COc1ccc(Br)cc1CNc1ccc(O)cc1	-	-	52	-	-	-
O=S(=O)(c1ccc2nc(COc3ccc(Cl)cc3Cl)[nH]c2c1)N1CCOCC1	-	-	35	-	-	-
CSC1=NSC2=NC(=O)/C(=C\c3cccs3)C(=N)N12	-	-	35	-	-	-
COc1cc(/C=C/c2cc(OC(C)=O)c3ccccc3n2)c(OC(C)=O)c([N+](=O)[O-])c1	-	-	37	-	-	-
CNc1ccccc1C(C)(C)c1cc(-c2cccc(OC)c2)no1	-	-	47	?	-	54
CCOc1ccc(S(=O)(=O)/N=C(/Nc2ccc(OC)cc2)c2ccccc2)cc1	-	-	-	-	-	.
Cc1onc(-c2ccccc2)c1C(=O)NC(=S)NNC(=O)c1cccnc1	-	-	-	-	-	.
Cc1c(C(=O)O)c(O)cc2c1C(=O)c1c(O)c([C@@H]3O[C@H](CO)[C@@H](O)[C@H](O)[C@H]3O)c(O)c(O)c1C2=O	-	-	50	.	.	-
Cc1[nH]n(-c2ccccc2)c(=O)c1C(c1cccc([N+](=O)[O-])c1)c1c(C)[nH]n(-c2ccccc2)c1=O	-	-	-	-	-	.
Cc1cccc[n+]1CC(=O)/C=C1\N(C)c2ccccc2C1(C)C	-	-	41	-	-	-
Cc1ccccc1C(=O)N1CCC[C@H]1C(=O)N1CCC[C@H]1C(=O)NCc1ccccn1	.	-	-	.	.	.
SMILES	MLLE-PAM2 inh	SKN-1 block	MT1-MMP act inh	PABP FP inh	eIF4H inh	MT1-MMP act val
Cc1ccc(CNc2ccc3c(c2)OCO3)cc1	-	-	-	?	?	.
Cc1cc2ccccc2n1CCNC(=O)c1ccc(Br)o1	43	37	37	+	59	-
O=C(O)CCNc1ccc(NCCC(=O)O)c2c1C(=O)c1ccccc1C2=O	-	-	.	?	?	.
COc1ccc(N/N=C(\C#N)C(N)=O)cc1	-	-	-	-	-	.
COc1cc(CCN(C(C)=O)C2C(=O)Nc3ccccc3N=C2c2ccc3c(c2)OCO3)cc(OC)c1 (stereo unspecified)	-	-	-	.	.	.
CCOc1cc(/C=C2\C(=O)N(c3nc(-c4ccc(Br)cc4)cs3)N=C2c2ccccc2)ccc1O	-	-	63	-	84	-
CN(CC(=O)Nc1cc([N+](=O)[O-])ccc1Cl)Cc1ccc(Br)cc1	-	-	36	-	-	-
C/C(=N\Nc1nc2ccccc2[nH]1)c1ccc([N+](=O)[O-])cc1	-	-	51	-	-	-
O=C(Nc1ccc(S(=O)(=O)Nc2ccccc2)cc1)C1COc2ccccc2O1 (stereo unspecified)	-	-	31	-	-	-
CN1/C(=C/C=C/c2n(C)c3cc([N+](=O)[O-])c([N+](=O)[O-])cc3[n+]2C)C(C)(C)c2ccccc21	-	57	97	.	.	94
O=C(NCCCNC(=O)c1ccccc1)c1ccccc1	-	-	-	.	.	.
CCOc1ccc(OCC)c(NC(=O)CSc2nnc(-c3cccnc3)o2)c1	-	-	-	-	-	.
COc1ccc(Br)cc1CNc1ccc2[nH]c(=O)[nH]c2c1	-	-	-	?	?	.
COc1cccc2[nH]c3c(N4CCCCC4)ncnc3c12	-	-	32	-	-	-
O=C(O)c1cccc(NC(=S)NC(=O)c2cncc(Br)c2)c1	-	-	-	.	.	.
COC(=O)c1ccc2c(c1)C(C)(C)C(/C=C/c1ccc(OC)c(OC)c1OC)=[N+]2C	-	46	51	-	-	-
CCNC(=O)C1(C)CCN(Cc2noc(-c3c(C)noc3C)n2)C1 (stereo unspecified)	-	-	-	.	.	.
Cc1ccccc1N1CC(=O)N(c2ccccc2C)CC1=O	-	-	36	-	-	-
CCCCC(=O)NCc1ccc2c(c1)cc(C)n2C	-	50	47	-	-	-
CCCNC(=O)c1cc(C2CCCN(C(=O)c3cc(F)ccc3C)C2)on1 (stereo unspecified)	-	-	-	.	.	.
Fc1ccccc1-c1nc(-c2ccccc2)no1	-	-	-	-	-	.
CS(=O)(=O)Nc1cccc(-c2ccc3nncn3c2)c1	-	-	-	.	.	.
Cc1cc2ccccc2n1CCNC(=O)COc1ccccc1	-	-	40	+	-	-
COc1ccccc1-c1c(C(F)(F)F)oc2cc(OCC(=O)Nc3cc(C)ccc3C)ccc2c1=O	.	.	.	-	-	.
COc1ccc(OCCSCc2nnc(NC(=O)Nc3ccc(Cl)cc3)s2)cc1	-	-	-	-	-	.
O=C(O)CC(NCc1ccco1)C(=O)OCCc1ccccc1 (stereo unspecified)	-	-	-	-	-	.
CCn1c(/C=C/c2c(C)n(CC)c3ccccc23)nc2ccccc2c1=O	-	-	-	-	-	.
